From PubChem
Sampled rows, rich in hits. Any-hit rate of the full collection: about 3.5%.
MrgX1 ag = activates human MrgX1 receptor signaling | MrgX1-HEK293 cells, Fluo-4 calcium fluorescence, agonist mode; active compounds read high | B-score at 10 µM | actives 0.44% (n = 310,000) | AID 588627;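 active = calcium response B-score plate-corrected fluorescence ratio at least 3 library SD, with starting fluorescence B-score inside 5 SD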
Target sequence (Q96LB2 whole entry, looked up): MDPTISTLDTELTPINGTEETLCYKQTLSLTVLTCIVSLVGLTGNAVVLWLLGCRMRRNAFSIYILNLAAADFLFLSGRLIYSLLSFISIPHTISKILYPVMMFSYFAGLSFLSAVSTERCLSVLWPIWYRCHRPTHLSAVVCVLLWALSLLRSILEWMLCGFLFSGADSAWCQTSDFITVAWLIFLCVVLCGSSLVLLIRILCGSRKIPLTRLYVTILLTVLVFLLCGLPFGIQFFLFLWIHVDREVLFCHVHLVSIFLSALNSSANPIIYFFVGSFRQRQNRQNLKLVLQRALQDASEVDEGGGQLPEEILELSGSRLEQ
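Test system: HEK293 cells stably expressing human MrgX1 receptor; Input: fifteen thousand cells per well; Dosing: compound delivered in addition one of three; Schedule: overnight seeding, then 1 h dark dye loading; Technique: Fluo-4 NW calcium fluorescence; Measure: B-scored fluorescence response ratio; Controls: positive and negative controls per plate.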
RGS4 inh = inhibitors of human RGS4 | B-score at 10 µM | actives 0.45% (n = 310,000) | AID 463165 | HEK293 M3R/RGS4 inducible, Fluo-4 calcium flux; active compounds read high; triggered by carbachol at its EC20 | P49798;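 active = B-score, a plate-corrected calcium signal, over three deviations above library mean, with baseline fluorescence within five deviations of library mean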;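 also: RGS4 expression induced by doxycycline in cells with stable M3 receptor; B-score is computed from the integrated fluorescence ratio over baseline after carbachol; higher B-score means a larger calcium signal and so more RGS4 inhibition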
MrgX1 antag = antagonists of human MrgX1 receptor. Q96LB2. MRGX1-HEK293 calcium flux, Fluo-4, BAM8-22 antagonism; active compounds read low. B-score at 10 µM. actives 1.3% (n = 310,000). AID 588676;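 active = calcium-response B-score plate-corrected more than 3 library SD below zero, starting fluorescence within 5 deviations, no agonist response on first addition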;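 also: peak minus trough fluorescence over baseline after final BAM8-22 challenge near maximal dose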
RGS4 act = RGS4 potentiation or activation; HEK293 M3R/inducible RGS4, carbachol calcium flux Fluo4; active compounds read low; B-score at 10 µM; actives 0.92% (n = 310,000); AID 463111;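 active = B-score of the integrated calcium signal more than 4 SD below the library mean, with starting fluorescence not abnormally high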;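 also: negative B-score means reduced calcium response which marks RGS4 activation or potentiation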
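System: HEK293 FlpIn-TREx cells, stable M3R, doxycycline-inducible RGS4. Timing: overnight RGS4 induction, 30 min dye load 37 °C, 20 min compound RT. Also added: carbachol, ECmax concentration. Measured by: Fluo4 fluorescence kinetic imaging of calcium. Evaluation: integrated calcium ratio converted to B score.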
MrgX1 PAM = human MrgX1 positive allosteric modulation, primary screen; Q96LB2; MrgX1-HEK293, Fluo-4 calcium flux, FDSS; active compounds read high; B-score at 10 µM; actives 0.63% (n = 310,000); AID 588675;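 active = plate-corrected calcium response at least 3 library SD above typical, normal starting fluorescence, not activating the receptor alone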;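 also: compound read alongside a low EC10 to EC30 dose of BAM8-22 agonist; peak minus trough fluorescence over baseline measured at the second addition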
MrgX1 PAM conf = reconfirmed allosteric activator of human MrgX1 receptor. shares compounds with MrgX1 PAM. actives 13% (n = 1,200). activation (ratio percentage), % at 10 µM. MrgX1-HEK293, Fluo-4 calcium fluorescence, FDSS;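 active = ratio at least 3 SD above the weak peptide control, stable starting fluorescence, no direct agonism earlier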;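 also: compound followed by low BAM8-22 agonist challenge near EC20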
HEK293 Ca flux = counter-screen for MrgX1 antagonists: effect in parental HEK293 cells; fluorescence ratio F(max-min)/F0 at 10 µM; Fluo-4 calcium fluorescence, FDSS; actives 2% (n = 4,000); shares compounds with MrgX1 antag;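 active = duplicate-averaged calcium fluorescence ratio at least three times the standard deviation of buffer wells, a nonspecific response in parental cells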
HEK293 Ca counter = MrgX1 allosteric activator counter-screen hit in parental HEK293 cells; parental HEK293 calcium flux, Fluo-4 fluorescence ratio; active compounds read high; AID 624114; fluorescence ratio F(max-min)/F0 at 10 µM; actives 0.4% (n = 4,000); shares compounds with MrgX1 antag;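 active = calcium fluorescence ratio, averaged over duplicates, at least 3 SD of the buffer-well ratio, meaning a nonspecific response in receptor-free cells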;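 also: untransfected parental HEK293 lacking MrgX1 used as counterscreen for MrgX1 allosteric activators; fluorescence change taken during the second addition on a kinetic imager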
HEK293 Ca cntr2 = MrgX1 activator counter-screen hit in parental HEK293 cells | shares compounds with MrgX1 antag | Fluo-4 calcium fluorescence (FDSS); active compounds read high | fluorescence ratio F(max-min)/F0 at 10 µM | actives 8.7% (n = 4,000) | AID 624115;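 active = calcium fluorescence ratio at least three times the spread of buffer wells, meaning a non-specific response in parental cells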
* hit, by the source's call; i = inactive; nt = no result given.

SMILES	MrgX1 ag	RGS4 inh	MrgX1 antag	RGS4 act	MrgX1 PAM	MrgX1 PAM conf	HEK293 Ca flux	HEK293 Ca counter	HEK293 Ca cntr2
COc1ccc(C)cc1NC(=O)C1CCN(C(=O)Cc2ccccc2)CC1	i	i	i	i	11*	i	i	i	i
CNC[C@@H](Cc1ccccc1)NC[C@@H](CC1CCCCC1)NCCCc1ccccc1	i	i	i	i	i	nt	nt	nt	nt
CSCC[C@H](NC(=O)N1CCn2c1nc1ccccc12)C(=O)N1CCCCC1	i	i	i	i	10*	i	i	i	i
CCOc1ccc2nc(N3CCCC(C(=O)NCC4CCCO4)C3)sc2c1 (stereo not given)	i	i	i	i	6.6*	i	i	i	i
CCOC(=O)c1cccc(NC(=O)CCc2ccccc2)c1	i	i	i	i	8.1*	i	i	i	i
O=C(NC12CC3CC(CC(C3)C1)C2)c1ccccc1O	i	i	i	i	9.8*	i	i	i	i
Cc1cccc(NC(=O)C23CCC(C)(C2Br)C3(C)C)c1 (stereo not given)	i	i	i	i	20*	i	i	i	i
CCOC(=O)c1c(-c2ccsc2)csc1N	i	i	i	i	8.6*	i	i	i	i
Oc1ccc2ccccc2c1CN1CCN(c2ccccc2F)CC1	nt	i	nt	i	nt	nt	nt	nt	nt
COC(=O)CNC(=O)CSc1nc2sc(-c3ccccc3)cc2c(=O)n1-c1ccccc1	i	i	i	i	11*	i	i	i	i
CCc1ccc(Nc2ncc3c(n2)CC(C)(C)CC3=O)cc1	i	i	i	i	i	nt	nt	nt	nt
C=Cc1ccc(Cn2nc(-c3ccc(C)cc3)ccc2=O)cc1	i	i	i	i	i	nt	nt	nt	nt
CC(=O)c1sc2nc(-c3cccs3)ccc2c1N	i	i	i	i	i	nt	nt	nt	nt
CC(=O)OC[C@H]1O[C@H](C/C=N/OC[C@@H](O)[C@H]2O[C@@H]3OC(C)(C)O[C@@H]3[C@H]2O)C=C[C@@H]1OC(C)=O	i	i	i	i	i	nt	nt	nt	nt
CCNS(=O)(=O)c1ccc(CCC(=O)NCc2ccccn2)cc1	i	i	i	i	i	nt	nt	nt	nt
Fc1ccc(-n2nnc(-c3cccnc3)n2)cc1	i	i	i	i	i	nt	nt	nt	nt
CC12COC3(C(=O)Nc4nccs4)CC1CCC32C (stereo not given)	i	i	i	i	i	nt	nt	nt	nt
O=C(Cc1ccc(Br)cc1)N(Cc1ccccc1)c1ccccn1	i	i	i	i	7.3*	i	i	i	i
Cc1cc2cccc(C)c2nc1SCC(=O)N(C)c1nc(-c2ccccc2)cs1	i	i	i	i	i	nt	nt	nt	nt
CC1CN(c2nc3ccccc3cc2-c2ccccc2)CC(C)O1 (stereo not given)	i	i	i	i	17*	i	i	i	i
COc1ccc(/C=C2\SC(=S)N(CCCC(=O)Nc3ccccc3C(=O)O)C2=O)cc1OC	i	i	i	i	22*	i	i	i	53*
Cc1cccc(-c2csc(N)c2C(=O)OC(C)C)c1	i	i	i	i	8.1*	i	i	i	i
CN(C)CCCOc1ccc2c(c1)Sc1ccccc1CC2=O	i	i	i	i	8.5*	i	i	i	i
O=C(OCCN1C(=O)c2ccccc2C1=O)c1cc(S(=O)(=O)N2CCOCC2)ccc1F	i	i	i	i	6.8*	i	i	i	i
